Data taken from ChEMBL document CHEMBL1139486, “Novel benzopyridothiadiazepines as potential active antitumor agents” (J Med Chem, 2005).

system: L1210; experiment: Antiproliferative activity against mouse L1210 cells after 48 hrs relative control; type: functional, cell-based; conditions: L1210, 48 h
Summary of the method: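 L1210 cells grown in RPMI 1640 with 10% fetal calf serum, 2 mM L-glutamine, penicillin/streptomycin and 10 mM HEPES (pH 7.4). Cells were exposed 48 h to graded drug concentrations, then MTT was added for 4 h at 37 °C. Formazan was dissolved in DMSO and OD read at 540 nm. IC50 came from linear regression on the linear part of the dose-response curve, in triplicate.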

SMILES | IC50 [µM]
COc1ccc(CCCN2c3ccccc3N(C)S(=O)(=O)c3cccnc32)cc1 | > 10
COc1ccc(CCN2C=CC=C3C2=Nc2cc(C)ccc2S(=O)(=O)N3C)cc1 | 1.4
CN1C2=CC=CN(CCc3ccc(OCc4ccccc4)cc3)C2=Nc2ccccc2S1(=O)=O | > 10
COc1cc(CCN2c3ccccc3S(=O)(=O)N(C)c3cccnc32)cc(OC)c1OC | > 10
COc1ccc(CCN2c3cc(OC)ccc3N(C)S(=O)(=O)c3cccnc32)cc1 | > 10
COc1ccc(CN2c3cc(C)ccc3N(C)S(=O)(=O)c3cccnc32)cc1 | 6.9
COc1ccc(CN2C=CC=C3C2=Nc2ccccc2N(Cc2ccc(OC)cc2)S3(=O)=O)cc1 | > 100
COc1ccc(CCN2C=CC=C3C2=Nc2ccccc2N(Cc2ccc(OC)cc2)S3(=O)=O)cc1 | > 100
COc1ccc(CN2c3cc(C(F)(F)F)ccc3S(=O)(=O)N(C)c3cccnc32)cc1 | > 10
COc1ccc(CCN2c3ccccc3N(Cc3ccc(OC)cc3)S(=O)(=O)c3cccnc32)cc1 | > 100
COc1ccc(CN2c3ccccc3N(C)S(=O)(=O)c3cccnc32)cc1 | 9.6
CCN(CC)CCN1c2ccccc2N(CCc2ccc(OC)cc2)c2ncccc2S1(=O)=O | > 10
COc1ccc(CCCN2C=CC=C3C2=Nc2cc(C(F)(F)F)ccc2S(=O)(=O)N3C)cc1 | > 10
COc1ccc(CCN2C=CC=C3C2=Nc2cc(Cl)ccc2S(=O)(=O)N3C)cc1 | 1.3
COc1ccc(CN2c3cc(Cl)ccc3S(=O)(=O)N(C)c3cccnc32)cc1 | > 10

system: L1210; experiment: Cell cycle perturbations in mouse L1210 cells assessed as accumulation in G2+M phase after 21 hrs at 5 uM relative to control; type: functional; conditions: not given
Summary of the method: (§1)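 L1210 cells in RPMI 1640 with 10% fetal calf serum, 2 mM L-glutamine, antibiotics and 10 mM HEPES (pH 7.4) were exposed for 21 h (two doubling times). They were fixed in 70% ethanol and stained 30 min at 20 °C in D-PBS with […] RNAse and […] propidium iodide. 10⁴ cells per sample were analysed by flow cytometry for % G1, S, G2+M and 8N.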

SMILES | Activity [%]
COc1ccc(CCN2C=CC=C3C2=Nc2cc(C)ccc2S(=O)(=O)N3C)cc1 | 19
COc1ccc(CCN2C=CC=C3C2=Nc2cc(Cl)ccc2S(=O)(=O)N3C)cc1 | 26

system: L1210; experiment: Cell cycle perturbations in mouse L1210 cells assessed as accumulation in S phase after 21 hrs at 5 uM relative to control; type: functional; conditions: not given; summary of the method: as §1

SMILES | Activity [%]
COc1ccc(CCN2C=CC=C3C2=Nc2cc(C)ccc2S(=O)(=O)N3C)cc1 | 8
COc1ccc(CCN2C=CC=C3C2=Nc2cc(Cl)ccc2S(=O)(=O)N3C)cc1 | 6

system: L1210; experiment: Cell cycle perturbations in mouse L1210 cells assessed as accumulation in G1 phase after 21 hrs at 5 uM relative to control; type: functional; conditions: not given; summary of the method: as §1

SMILES | Activity [%]
COc1ccc(CCN2C=CC=C3C2=Nc2cc(C)ccc2S(=O)(=O)N3C)cc1 | 5
COc1ccc(CCN2C=CC=C3C2=Nc2cc(Cl)ccc2S(=O)(=O)N3C)cc1 | 7

system: L1210; experiment: Cell cycle perturbations in mouse L1210 cells assessed as accumulation in 8N phase after 21 hrs at 5 uM relative to control; type: functional; conditions: not given; summary of the method: as §1

SMILES | Activity [%]
COc1ccc(CCN2C=CC=C3C2=Nc2cc(C)ccc2S(=O)(=O)N3C)cc1 | 68
COc1ccc(CCN2C=CC=C3C2=Nc2cc(Cl)ccc2S(=O)(=O)N3C)cc1 | 61
